Test [1] addresses T1, Sterol O-acyltransferase 1 (Chlorocebus aethiops, UniProt O77760).
T1 sequence (O77760 whole entry): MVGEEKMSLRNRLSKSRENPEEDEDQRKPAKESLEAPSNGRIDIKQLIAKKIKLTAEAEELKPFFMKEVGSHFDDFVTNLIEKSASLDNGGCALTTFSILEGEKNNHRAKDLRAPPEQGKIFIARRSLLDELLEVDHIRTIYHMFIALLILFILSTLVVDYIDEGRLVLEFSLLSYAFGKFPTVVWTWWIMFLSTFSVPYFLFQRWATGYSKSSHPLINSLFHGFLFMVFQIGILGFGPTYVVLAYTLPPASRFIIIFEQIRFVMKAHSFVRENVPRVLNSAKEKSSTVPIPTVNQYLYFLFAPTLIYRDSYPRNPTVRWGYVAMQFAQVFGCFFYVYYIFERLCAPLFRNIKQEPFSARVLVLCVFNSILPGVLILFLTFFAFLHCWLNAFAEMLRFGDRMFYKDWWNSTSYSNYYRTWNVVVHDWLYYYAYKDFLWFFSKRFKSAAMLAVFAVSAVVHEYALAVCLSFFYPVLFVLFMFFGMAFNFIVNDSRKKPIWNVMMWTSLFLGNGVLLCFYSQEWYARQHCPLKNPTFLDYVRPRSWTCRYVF
Nature of the test: Inhibition of African green monkey SOAT1 expressed in CHO cell microsomal fractions assessed as reduction in neutral lipid synthesis incubated for 5 mins using [1-14C]oleoyl-CoA by thin-layer chromatography.

Test [2] deals with T2, Sterol O-acyltransferase 2 (Chlorocebus aethiops, UniProt O77759).
T2 sequence (O77759 whole entry): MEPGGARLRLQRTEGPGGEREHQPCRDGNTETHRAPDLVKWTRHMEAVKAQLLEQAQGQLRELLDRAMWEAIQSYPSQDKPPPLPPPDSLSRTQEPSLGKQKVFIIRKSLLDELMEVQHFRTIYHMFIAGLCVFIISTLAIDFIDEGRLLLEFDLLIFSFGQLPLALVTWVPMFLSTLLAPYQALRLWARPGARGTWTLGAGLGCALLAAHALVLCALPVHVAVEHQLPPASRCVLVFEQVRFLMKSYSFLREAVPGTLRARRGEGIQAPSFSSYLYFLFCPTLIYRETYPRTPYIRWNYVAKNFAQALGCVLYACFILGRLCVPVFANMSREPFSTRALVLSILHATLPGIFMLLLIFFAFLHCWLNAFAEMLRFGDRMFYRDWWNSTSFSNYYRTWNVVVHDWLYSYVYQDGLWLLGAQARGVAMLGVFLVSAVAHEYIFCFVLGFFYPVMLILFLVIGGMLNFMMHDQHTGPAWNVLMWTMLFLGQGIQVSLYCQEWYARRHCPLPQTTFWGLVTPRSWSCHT
The test can be described thus: Inhibition of African green monkey SOAT2 expressed in CHO cells assessed as reduction in neutral lipid synthesis incubated for 6 hrs using [1-14C]oleic acid by thin-layer chromatography. Format: cell-based. The method, boiled down:
(§1)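 CHO cells stably expressing monkey SOAT1 or SOAT2 in Ham's F-12 with 10% FBS, plated 1.25 × 10^5 cells/well, recovered overnight, ≥80% confluent. Sample added from 0–1 mg/mL MeOH stocks together with [1-14C]oleic acid (1 nmol) for 6 h at 37 °C. Lipids Bligh–Dyer extracted and separated by TLC; [14C]cholesteryl ester quantified vs control. IC50 from duplicated experiments.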

Test [3] addresses T2, Sterol O-acyltransferase 2. The test can be described thus: Inhibition of African green monkey SOAT2 expressed in CHO cell microsomal fractions assessed as reduction in neutral lipid synthesis incubated for 5 mins using [1-14C]oleoyl-CoA by thin-layer chromatography.
The subject of test [4] is HeLa. The test can be described thus: Growth inhibition of human HeLa cells incubated for 72 hrs by MTT assay. Format: functional, cell-based. Put shortly:
(§2)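 HeLa (DMEM) or HL60 (RPMI) cells, 10% heat-inactivated FBS, 37 °C, 5% CO2. HeLa seeded 2 × 10^4 cells/well and cultured overnight; HL60 seeded 1 × 10^5 cells/well. Exposed to a range of concentrations for 72 h; proliferation read by MTT; IC50 reported.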
For orientation: Tetrazolium assays rely on reduction of a dye to a coloured formazan, in cell work by metabolically active cells.

Test [5] has as its target T1, Sterol O-acyltransferase 1. The test can be described thus: Inhibition of African green monkey SOAT1 expressed in CHO cells assessed as reduction in neutral lipid synthesis incubated for 6 hrs using [1-14C]oleic acid by thin-layer chromatography. Format: cell-based. The method, boiled down: as §1
The test system of test [6] is HL-60. Nature of the test: Growth inhibition of human HL60 cells incubated for 72 hrs by MTT assay. Format: functional, cell-based. To be noted: HL-60, 72 h. Put shortly:
as §2

In test [7] the test system is HeLa. Nature of the test: Induction of cell killing in human HeLa cells assessed as reduction in cell viability at 1 to 30 uM incubated for 48 hrs by trypan blue dye exclusion method. Format: functional, cell-based. The method, boiled down:
(§3)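 HeLa seeded 4 × 10^4 cells/well, cultured overnight, then preincubated 30 min with or without 50 μM Z-VAD-FMK. Compound added at various concentrations for 48 h. Cells stained with 0.8 mg/mL trypan blue; viability from counts of stained (dead) cells. Mean ± SD of quadruplicates.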

Test [8] has as its system HeLa. Nature of the test: Induction of cell killing in human HeLa cells assessed as reduction in cell viability at 1 to 30 uM incubated for 48 hrs in presence of 50 uM Z-VAD-FMK by trypan blue dye exclusion method. It is filed as functional, cell-based. The method, boiled down:
as §3

The test system of test [9] is HeLa. The test can be described thus: Induction of apoptosis in human HeLa cells assessed as induction of caspase-3 activation incubated for 24 hrs using Ac-DEVD-pNA as substrate by spectrophotometry. It is filed as functional, cell-based. The method, boiled down:
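Exponentially growing HeLa, 2 × 10^6 cells per 60 mm dish, incubated 12 h at 37 °C, then treated 24 h. Cells washed in cold PBS, lysed by three freeze–thaw cycles plus 15 min on ice, and clarified at 15000g. Lysate incubated with Ac-DEVD-pNA, 37 °C, 4 h; p-nitroaniline read at 405 nm. Activity relative to 1% MeOH control; triplicates; tunicamycin positive control.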

Here are results for four compounds from ChEMBL document CHEMBL4177543, “Biseokeaniamides A, B, and C, Sterol O-Acyltransferase Inhibitors from an Okeania sp. Marine Cyanobacterium” (J Nat Prod, 2017).

As usually defined, the pIC50 is −log10 of the IC50, conventionally taken in molar units.

pIC50: −log10 of the molar value. Calls of active or inactive are those of the source. The calls are words filed in the database; no cut-off is given here. Non-standard residues stand in square brackets, D forms with d. Residues, ends and D or L forms follow the SMILES beside them. *: point of attachment. NMeF = CN[C@@H](Cc1ccccc1)C(=O)O; NMeV = CN[C@H](C(=O)O)C(C)C; Butyryl = CCCC(=O)*; X1 = CN(Cc1nccs1)*

As for `CCCC(=O)N(C)[C@H](C(=O)N1CCC[C@H]1C(=O)N(C)[C@@H](Cc1ccccc1)C(=O)N[C@@H](CC(C)C)C(=O)N(C)[C@H](C(=O)N(C)Cc1nccs1)C(C)C)C(C)C` (Butyryl-[NMeV]P[NMeF]L[NMeV]-X1), the pIC50 in test [1] is 5.74; in [2] it was 5.89; in test [3], 5.02; in [4], 4.54; in [5], 5.74; in [6], 4.52.
Regarding `COc1c([C@H](CC(C)C)OC(C)=O)ccc2c1C(=O)OCc1cc(C)cc(O)c1O2`, the pIC50 in test [1] is 6.05; in test [2], 5.82; in test [3], 5.74; in [5], 5.60.
In the case of `CCCC(=O)N(C)[C@H](C(=O)N1CCC[C@H]1C(=O)N(C)[C@@H](Cc1ccccc1)C(=O)N[C@@H](CC(C)C)C(=O)N[C@H](C(=O)N(C)Cc1nccs1)C(C)C)C(C)C` (Butyryl-[NMeV]P[NMeF]LV-X1), the result in [7] was Active. In addition, the result in test [8] was inactive. Further, the pIC50 in test [1] is 5.17; in [2], 5.60; in [3], 5.00; in test [4], 5.35; in test [5] it was 5.16; in [6], 4.72. In addition, the Activity result in test [9] was “Dose-dependent effect”.
For the compound `CCCC(=O)N[C@H](C(=O)N1CCC[C@H]1C(=O)N(C)[C@@H](Cc1ccccc1)C(=O)N[C@@H](CC(C)C)C(=O)N(C)[C@H](C(=O)N(C)Cc1nccs1)C(C)C)C(C)C` (Butyryl-VP[NMeF]L[NMeV]-X1), the pIC50 in [1] was 4.96; in [2], 5.02; in test [3] it was less than 4.49; in test [4] it was 4.37; in [5], less than 4.92; in [6] it was less than 4.00.
